In ChEMBL document CHEMBL1155270, “Modifications at the C-terminus to improve pyrrole-imidazole polyamide activity in cell culture” (J Med Chem, 2009):
The source made the active and inactive calls. The rule behind the calls is not given here.

How the values were obtained:
LNCaP [1] = experiment: Cytotoxicity against human LNCAP cells after 48 hrs by WST1 assay; format: functional, cell-based
Method in brief: (§1)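 LNCaP cells were seeded at 10-15 × 10^2 per well and allowed to settle 48 h before polyamide was added as 2× media solutions (DMSO <0.1%). After 48 h exposure, media was replaced and cells recovered 24 h. WST-1 was added for 30 min and A450 read. Wells were corrected for media-only background and normalized to untreated controls.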

LNCaP [2] = experiment: Cytotoxicity against human LNCAP cells at 0.02 to 50 uM after 48 hrs by WST1 assay; format: functional, cell-based; method in brief: as §1
U-251 [3] = experiment: Cytotoxicity against human U251 cells at 0.002 to 10 uM after 48 hrs by WST1 assay; format: functional, cell-based
Method in brief: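 U251 cells were plated at 10-15 × 10^2 per well. After 24 h, polyamide was added in 2× media, with a 10–0.002 μM range for the core-less oxime controls. Cells were treated 48 h, then given fresh media for 24 h recovery. WST-1 was read at 450 nm after 30 min, with background correction and normalization to untreated wells.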

U-251 [4] = experiment: Cytotoxicity against human U251 cells after 48 hrs by WST1 assay; conditions: U-251, 48 h
LNCaP [5] = experiment: Cytotoxicity against human LNCAP cells assessed as cell viability at 0.01 to 30 uM after 48 hrs by WST1 assay; format: functional; method in brief: as §1
Nucleic Acid [6] = experiment: Binding affinity to 5'-TTGCAGAACAGCAA-3' sequence of DNA assessed as change in melting temperature by spectrophotometry; format: nucleic-acid assay
LNCaP [7] = experiment: Inhibition of dihydrotestosterone-induced prostate specific antigen expression in human LNCAP cells at 5 uM by quantitative RT-PCR analysis; format: functional
Method in brief: (§2)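 LNCaP cells were induced with 1 nM DHT and PSA mRNA measured by quantitative real-time RT-PCR. Oxime-linked polyamides were given at 5, 1 and 0.1 μM, and unconjugated controls at 5 μM, with DMSO ≤0.1%. Expression was normalized to untreated DHT-induced cells; uninduced and DMSO controls were included.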

Nucleic Acid [8] = experiment: Binding affinity to 14mer DNA assessed as change in melting temperature by spectrophotometry; format: nucleic-acid assay
Method in brief: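 Thermal melting of 14-mer oligonucleotide duplexes (HRE or ARE sequence) with and without polyamide, read by UV spectrophotometry in 1 cm quartz cuvettes with a thermostatted holder. Buffer was 10 mM sodium cacodylate, 10 mM KCl, 10 mM MgCl2, 5 mM CaCl2, pH 7.0. ΔTm is taken relative to the free duplex.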

LNCaP [9] = experiment: Inhibition of dihydrotestosterone-induced prostate specific antigen expression in human LNCAP cells at 0.1 to 5 uM by quantitative RT-PCR analysis; format: functional, cell-based; method in brief: as §2
LNCaP [10] = experiment: Cytotoxicity against human LNCAP cells at 0.01 to 30 uM after 48 hrs by WST1 assay; format: functional, cell-based; method in brief: as §1
LNCaP [11] = experiment: Inhibition of dihydrotestosterone-induced prostate specific antigen expression in human LNCAP cells at 1 uM by quantitative RT-PCR analysis; format: functional, cell-based; method in brief: as §2
LNCaP [12] = experiment: Inhibition of dihydrotestosterone-induced prostate specific antigen expression in human LNCAP cells by quantitative RT-PCR analysis; format: functional, cell-based
Method in brief: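 For gene-regulation IC50, DHT (1 nM)-induced LNCaP cells were dosed across 30–0.1 μM or 10–0.03 μM. PSA mRNA was quantified by real-time RT-PCR and normalized to induced untreated cells. Isotherms from three independent experiments were fitted with a modified Hill equation.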

LNCaP [13] = experiment: Cytotoxicity against human LNCAP cells at 5 uM after 48 hrs by WST1 assay; format: functional, cell-based
LNCaP [14] = experiment: Selectivity ratio of IC50 for human LNCAP cells to IC50 for inhibition of dihydrotestosterone-induced prostate specific antigen expression in human LNCAP cells; format: functional
Method in brief: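 Ratio of WST-1 growth-inhibition IC50 (48 h exposure, 24 h recovery, LNCaP) to PSA gene-regulation IC50. The gene-regulation IC50 came from Hill-fitted RT-PCR isotherms in 1 nM DHT-induced LNCaP cells, three independent experiments.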

U-251 [15] = experiment: Inhibition of desferrioxamine-induced VEGF mRNA expression in human U251 cells at 0.02 to 0.2 uM by quantitative RT-PCR analysis; format: functional, cell-based
Method in brief: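 In U251 cells, induced VEGF mRNA was quantified by real-time RT-PCR after polyamide at 1, 0.2 and 0.02 μM, with DMSO ≤0.1%. Values were normalized to untreated induced cells; uninduced and DMSO-vehicle controls were run alongside.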

LNCaP [16] = experiment: Inhibition of desferrioxamine-induced VEGF mRNA expression in human LNCAP cells at 1 to 2 uM by quantitative RT-PCR analysis; format: functional, cell-based

ΔTm (Nucleic Acid [6]) | ΔTm (Nucleic Acid [8]) | SMILES | IC50 (LNCaP [1]) | inhibition (LNCaP [7]) | Activity (LNCaP [13]) | other results
– | – | NCCCO/N=C\c1ccc(F)cc1 | > 50000 nM | – | – | Activity (LNCaP [2]): inactive; Activity (U-251 [3]): inactive; IC50 (U-251 [4]): > 10000 nM
10.4 °C | – | Cn1cc(NC(=O)c2cc(NC(=O)c3cc(NC(=O)c4nc(NC(=O)[C@H](N)CCNC(=O)c5cc(NC(=O)c6cc(NC(=O)c7cc(NC(=O)c8nccn8C)cn7C)cn6C)cn5C)cn4C)cn3C)cn2C)cc1C(=O)NCCCCCCCNC(=O)c1cccc(C(=O)O)c1 | > 30000 nM | – | – | Activity (LNCaP [5]): <50%
– | 2 °C | Cn1cc(NC(=O)c2cc(NC(=O)c3nc(NC(=O)c4cc(NC(=O)[C@H](N)CCNC(=O)c5nc(NC(=O)c6cc(NC(=O)c7cc(NC(=O)c8nccn8C)cn7C)cn6C)cn5C)cn4C)cn3C)cn2C)cc1C(=O)NCCCON | – | – | – | inhibition at 5 µM (LNCaP [7]): 10%
– | 2.6 °C | Cn1cc(NC(=O)c2cc(NC(=O)c3nc(NC(=O)c4cc(NC(=O)[C@H](N)CCNC(=O)c5nc(NC(=O)c6cc(NC(=O)c7cc(NC(=O)c8nccn8C)cn7C)cn6C)cn5C)cn4C)cn3C)cn2C)cc1C(=O)NCCCO/N=C\c1cccc(C(=O)O)c1 | – | – | – | inhibition (LNCaP [9]): Active; Activity (LNCaP [5]): <50%; Activity (LNCaP [10]): inactive
11.5 °C | – | Cn1cc(NC(=O)c2cc(NC(=O)c3cc(NC(=O)c4nc(NC(=O)[C@H](N)CCNC(=O)c5cc(NC(=O)c6cc(NC(=O)c7cc(NC(=O)c8nccn8C)cn7C)cn6C)cn5C)cn4C)cn3C)cn2C)cc1C(=O)NCCCO/N=C\c1cccc(C(=O)O)c1 | 1700 nM | Active | Active | inhibition (LNCaP [11]): Active; IC50 (LNCaP [12]): 300 nM; Ratio IC50 (LNCaP [14]): 6.1
– | – | CC(=O)NCCCO/N=C\c1ccc(F)cc1 | > 50000 nM | – | – | Activity (LNCaP [2]): inactive; Activity (U-251 [3]): inactive; IC50 (U-251 [4]): > 10000 nM
– | 13.1 °C | Cn1cc(NC(=O)c2cc(NC(=O)c3cc(NC(=O)c4nc(NC(=O)[C@H](N)CCNC(=O)c5cc(NC(=O)c6cc(NC(=O)c7cc(NC(=O)c8nccn8C)cn7C)cn6C)cn5C)cn4C)cn3C)cn2C)cc1C(=O)NCCCO/N=C\c1ccc(F)cc1 | 400 nM | Active | Active | inhibition (LNCaP [11]): Active; IC50 (LNCaP [12]): 600 nM; Ratio IC50 (LNCaP [14]): 0.7
11.2 °C | – | Cn1cc(NC(=O)c2cc(NC(=O)c3cc(NC(=O)c4nc(NC(=O)[C@H](N)CCNC(=O)c5cc(NC(=O)c6cc(NC(=O)c7cc(NC(=O)c8nccn8C)cn7C)cn6C)cn5C)cn4C)cn3C)cn2C)cc1C(=O)NCCCON | – | – | – | inhibition at 5 µM (LNCaP [7]): 50%
– | 0.8 °C | Cn1cc(NC(=O)c2cc(NC(=O)c3cc(NC(=O)c4nc(NC(=O)[C@H](N)CCNC(=O)c5nc(NC(=O)c6cc(NC(=O)c7nc(NC(=O)c8nccn8C)cn7C)cn6C)cn5C)cn4C)cn3C)cn2C)cc1C(=O)NCCCO/N=C\c1ccc(F)cc1 | – | – | – | inhibition (U-251 [15]): Active; inhibition (LNCaP [16]): Active
12.5 °C | – | Cn1cc(NC(=O)c2cc(NC(=O)c3cc(NC(=O)c4nc(NC(=O)[C@H](N)CCNC(=O)c5cc(NC(=O)c6cc(NC(=O)c7cc(NC(=O)c8nccn8C)cn7C)cn6C)cn5C)cn4C)cn3C)cn2C)cc1C(=O)NCCCO/N=C\c1cccc(F)c1 | 600 nM | Active | Active | –
